ChEMBL document CHEMBL1833964, “Synthesis, structure-activity relationship and in vitro biological evaluation of N-arylethyl isoquinoline derivatives as Coxsackievirus B3 inhibitors” (Bioorg Med Chem Lett, 2011)

Experiments:
[1] = Selectivity index, ratio of TC50 for african green monkey vero cells to IC50 for Enterovirus 71; type: toxicity, cell-based; conditions: read-out: Selectivity Index
[2] = tested on: Enterovirus A71; experiment: Antiviral activity against Enterovirus 71 infected in african green monkey vero cells assessed as inhibition of viral replication by Reed-Muench analysis; type: functional, organism-based; conditions: Enterovirus A
[3] = Selectivity index, ratio of TC50 for african green monkey vero cells to IC50 for Coxsackievirus B3; type: toxicity, cell-based; conditions: read-out: Selectivity Index
Outline: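 Selectivity index is TC50 divided by IC50. TC50 is from 48 h CPE monitoring of compound-treated uninfected Vero monolayers. IC50 is from CPE scoring at 4+ virus control in Vero cells infected with 100 TCID50 CVB3 and kept in MEM with 2% FBS. Both values came from Reed and Muench analysis, in triplicate experiments.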

[4] = tested on: Coxsackievirus B3; experiment: Antiviral activity against Coxsackievirus B3 infected in african green monkey vero cells assessed as inhibition of viral replication by Reed-Muench analysis; type: functional, organism-based; conditions: Enterovirus B
Outline: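 Vero monolayers infected with 100 TCID50 CVB3, then kept in maintenance medium (MEM plus 2% FBS) with or without test compound at various concentrations. Viral CPE was scored once the virus control reached 4+. The 50% inhibitory concentration came from Reed and Muench analysis. Three independent experiments.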

[5] = Cytotoxicity against african green monkey Vero cells infected with Coxsackievirus B3 assessed as growth inhibition after 48 hrs by Reed-Muench analysis; type: cell-based; conditions: chlorocebus sabaeus, read-out: TC50
Outline: (§1)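 Vero cells plated at 2.5 × 10^4 per well and grown 24 h to a monolayer, then exposed to a range of test compound concentrations for 48 h at 37 °C. Cell damage was monitored as CPE, and TC50 came from Reed and Muench analysis. Each experiment was run three times.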

[6] = Cytotoxicity against african green monkey Vero cells infected with Enterovirus 71 assessed as growth inhibition after 48 hrs by Reed-Muench analysis; type: cell-based; conditions: chlorocebus sabaeus, read-out: TC50; outline: as §1

Compound: Oc1ccc2cc[n+](CCc3ccccc3)cc2c1
- selectivity ratio [1]: 3.5
- IC50 [2]: 152 µM
- selectivity ratio [3]: 15.6
- IC50 [4]: 25 µM
- CC50 at 48 h [5]: 389 µM
- CC50 at 48 h [6]: 534 µM

Compound: COc1ccc2cc[n+](CCc3ccccc3)cc2c1O
- selectivity ratio [3]: 3.9
- IC50 [4]: 91.1 µM
- CC50 at 48 h [5]: 352 µM

Compound: COc1ccc2cc[n+](CCc3ccccc3C)cc2c1O
- IC50 [4]: > 337 µM
- CC50 at 48 h [5]: 584 µM

Compound: COc1ccc(CC[n+]2ccc3ccc(OC)c(O)c3c2)cc1
- IC50 [4]: > 107 µM
- CC50 at 48 h [5]: 464 µM

Compound: COc1ccc2cc[n+](CCc3ccccc3)cc2c1OC
- selectivity ratio [3]: 2.8
- IC50 [4]: 209 µM
- CC50 at 48 h [5]: 584 µM

Compound: COc1cc2cc[n+](CCc3ccccc3)cc2cc1OC
- IC50 [4]: > 337 µM
- CC50 at 48 h [5]: 1010 µM

Compound: COc1ccc2cc[n+](CCc3ccc(F)cc3)cc2c1OC
- IC50 [4]: > 320 µM
- CC50 at 48 h [5]: 1380 µM

Compound: COc1ccc(CC[n+]2ccc3ccc(OC)c(OC)c3c2)cc1
- IC50 [4]: > 11.4 µM
- CC50 at 48 h [5]: 49.5 µM

Compound: c1ccc(CC[n+]2ccc3ccc4c(c3c2)OCO4)cc1
- selectivity ratio [1]: 9
- IC50 [2]: 91.1 µM
- selectivity ratio [3]: 26.8
- IC50 [4]: 30.4 µM
- CC50 at 48 h [5]: 815 µM
- CC50 at 48 h [6]: 820 µM

Compound: Fc1ccc(CC[n+]2ccc3ccc4c(c3c2)OCO4)cc1
- selectivity ratio [1]: 9.2
- IC50 [2]: 45.8 µM
- IC50 [4]: > 335 µM
- CC50 at 48 h [5]: 581 µM
- CC50 at 48 h [6]: 420 µM

Compound: COc1cc2cc[n+](CCc3ccc(F)cc3)cc2cc1OC
- selectivity ratio [1]: 8.1
- IC50 [2]: 107 µM
- IC50 [4]: > 320 µM
- CC50 at 48 h [5]: 665 µM
- CC50 at 48 h [6]: 864 µM

Compound: COc1cc2cc[n+](CCc3ccccc3F)cc2cc1OC
- IC50 [4]: > 53.3 µM
- CC50 at 48 h [5]: 206 µM

Compound: COc1cc2cc[n+](CCc3cccc(Cl)c3)cc2cc1OC
- IC50 [4]: > 33.9 µM
- CC50 at 48 h [5]: 131 µM

Compound: COc1cc2cc[n+](CCc3ccccc3C)cc2cc1OC
- IC50 [4]: > 323 µM
- CC50 at 48 h [5]: 970 µM

Compound: COc1cc2c[n+](CCc3ccccc3C)ccc2cc1O
- selectivity ratio [3]: 2.1
- IC50 [4]: 112 µM
- CC50 at 48 h [5]: 234 µM

Compound: COc1cc2c[n+](CCc3ccccc3F)ccc2cc1O
- IC50 [4]: > 111 µM
- CC50 at 48 h [5]: 333 µM

Compound: Oc1ccc2cc[n+](CCc3cccc(Cl)c3)cc2c1
- IC50 [4]: > 38.6 µM
- CC50 at 48 h [5]: 200 µM

Compound: Oc1ccc2cc[n+](CCc3ccc(F)cc3)cc2c1
- IC50 [4]: > 336 µM
- CC50 at 48 h [5]: 1100 µM

Compound: Cc1ccccc1CC[n+]1ccc2ccc(O)cc2c1
- selectivity ratio [3]: 2.1
- IC50 [4]: 371 µM
- CC50 at 48 h [5]: 772 µM

Compound: COc1ccccc1CC[n+]1ccc2ccc(O)cc2c1
- IC50 [4]: > 352 µM
- CC50 at 48 h [5]: 1060 µM

Compound: COc1cc2c[n+](CCc3ccccc3)ccc2c(OC)c1OC
- IC50 [4]: > 927 µM
- CC50 at 48 h [5]: 2780 µM

Compound: COc1ccc(CC[n+]2ccc3c(OC)c(OC)c(OC)cc3c2)cc1
- IC50 [4]: > 10.6 µM
- CC50 at 48 h [5]: 46 µM

Compound: NC(=O)c1ncn([C@@H]2O[C@H](CO)[C@@H](O)[C@H]2O)n1 [RIBAVIRIN]
- IC50 [2]: 2120 µM
- IC50 [4]: 910 µM
